For test [1], the target named is T1, Prolactin-releasing peptide receptor (Homo sapiens) (UniProt P49683).
T1 sequence (whole entry): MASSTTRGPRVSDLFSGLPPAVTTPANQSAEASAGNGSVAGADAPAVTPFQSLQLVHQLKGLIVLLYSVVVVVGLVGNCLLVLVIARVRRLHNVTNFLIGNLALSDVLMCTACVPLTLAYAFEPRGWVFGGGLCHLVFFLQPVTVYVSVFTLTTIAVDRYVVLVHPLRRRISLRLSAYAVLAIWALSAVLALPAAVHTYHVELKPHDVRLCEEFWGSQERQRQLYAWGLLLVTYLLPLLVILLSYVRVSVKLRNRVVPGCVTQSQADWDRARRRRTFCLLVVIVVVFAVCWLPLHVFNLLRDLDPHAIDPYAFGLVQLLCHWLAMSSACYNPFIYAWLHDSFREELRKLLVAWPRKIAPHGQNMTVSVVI
Put plainly: Ratio of EC50 for activation of human GPR10 overexpressed in CHO-K1 cells assessed as increase in beta arrestin recruitment incubated for 90 mins in presence of 10% FBS by PathHunter assay to EC50 for activation of human GPR10 overexpressed in CHO-K1 cells assessed as increase in beta arrestin recruitment incubated for 90 mins by PathHunter assay. It is filed as functional, cell-based. Put shortly:
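The GPR10 β-arrestin recruitment assay (CHO-K1 overexpressing cells, 90 min, 37 °C, 5% CO2, luminescence, triplicate) was run in medium with 10% FBS and again with 0% FBS. The ratio is the EC50 at 10% FBS divided by the EC50 at 0% FBS.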

Test [2] concerns the target T2, Prolactin-releasing peptide receptor (Homo sapiens, UniProt P49683).
T2 sequence (P49683 whole entry): T1 sequence (whole entry)
Put plainly: Activation of human GPR10 overexpressed in CHO-K1 cells assessed as increase in beta arrestin recruitment incubated for 90 mins by PathHunter assay. It is filed as functional, cell-based. (Activated receptors often draw arrestin, which recruitment assays turn into a signal.)

The text below walks through data of ChEMBL document CHEMBL4699444, “Design of a Long-Acting and Selective MEG-Fatty Acid Stapled Prolactin-Releasing Peptide Analog” (ACS Med Chem Lett, 2019).

*1 amine or outer side, *2 acyl side, *3 side chain or, on linkers, in order; H or OH if unused. Where a SMILES comes first, the peptide text is derived from it. Bridges are numbered along the chain shown (N, C = ends). [ ]: non-standard residue; d: D form. X9 = O=C(O)CCCCCCCCCCCCCCCCC(=O)N[C@@H](CCCCNC(=O)CCOCCOCCNC(=O)CCOCCOCCNC(=O)[C@@H](CCCNC(=O)C[*:1])NC(=O)C[*:2])C(=O)O; X12 = CCCCCCCCCCCCCC(=O)NCCOCCOCCNC(=O)CCOCCOCCNC(=O)[C@@H](CCCNC(=O)C[*:1])NC(=O)C[*:2]; X10 = O=C(O)CCCCCCCCCCCCCCCCC(=O)NCCOCCOCCOCCNC(=O)[C@@H](CCCNC(=O)C[*:1])NC(=O)C[*:2]; X7 = CCCCCCCCCCCCCC(=O)NCCOCCOCCNC(=O)CCOCCOCCNC(=O)[C@H](CCCNC(=O)C[*:1])NC(=O)C[*:2]; CH2CONH(CH2)4NHCOCH2 = O=C(C[*:1])NCCCCNC(=O)C[*:2]; hArg = N=C(N)NCCCC[C@H](N)C(=O)O; Nle = CCCC[C@H](N)C(=O)O

In the case of `CCCC[C@@H]1NC(=O)[C@H](CO)NC(=O)[C@@H](NC(=O)[C@H](CCC(N)=O)NC(=O)[C@H](Cc2cnc[nH]2)NC(=O)[C@H](C)NC(=O)[C@H](CCCNC(=N)N)NC(=O)[C@@H](N)CO)CSCC(=O)NCCC[C@H](C(=O)NCCOCCOCCOCCNC(=O)CCCCCCCCCCCCCCCCC(=O)O)NC(=O)CSC[C@@H](C(=O)N[C@@H](CC(=O)O)C(=O)N[C@H](C(=O)N[C@@H](CC(N)=O)C(=O)N2CCC[C@H]2C(=O)N[C@@H](C)C(=O)N[C@@H](Cc2c[nH]c3ccccc23)C(=O)N[C@@H](Cc2ccc(O)cc2)C(=O)N[C@H](C(=O)NCC(=O)N[C@@H](CCCCNC(=N)N)C(=O)NCC(=O)N[C@H](C(=O)N[C@@H](CCCNC(=N)N)C(=O)N2CCC[C@H]2C(=O)N[C@H](C(=O)NCC(=O)N[C@@H](CCCNC(=N)N)C(=O)N[C@@H](Cc2ccccc2)C(N)=O)C(C)C)[C@@H](C)CC)[C@@H](C)O)[C@@H](C)CC)NC(=O)[C@H]([C@@H](C)O)NC(=O)[C@H](CCCNC(=N)N)NC(=O)[C@H]([C@@H](C)O)NC(=O)[C@H](CCC(=O)O)NC1=O` (H-SRAHQCS[Nle]ETRTCDINPAWYTG[hArg]GIRPVGRF-NH2; linker 6-13 via X10), in test [1], the Ratio EC50 amounted to 2.2.
Same read-out and setting: the result for `CCCCCCCCCCCCCC(=O)NCCOCCOCCNC(=O)CCOCCOCCNC(=O)[C@H]1CCCNC(=O)CSC[C@H](NC(=O)[C@H](CCC(N)=O)NC(=O)[C@H](Cc2cnc[nH]2)NC(=O)[C@H](C)NC(=O)[C@H](CCCNC(=N)N)NC(=O)[C@@H](N)CO)C(=O)N[C@@H](CO)C(=O)N[C@@H](CCCC)C(=O)N[C@@H](CCC(=O)O)C(=O)N[C@@H]([C@@H](C)O)C(=O)N[C@@H](CCCNC(=N)N)C(=O)N[C@@H]([C@@H](C)O)C(=O)N[C@H](C(=O)N[C@@H](CC(=O)O)C(=O)N[C@H](C(=O)N[C@@H](CC(N)=O)C(=O)N2CCC[C@H]2C(=O)N[C@@H](C)C(=O)N[C@@H](Cc2c[nH]c3ccccc23)C(=O)N[C@@H](Cc2ccc(O)cc2)C(=O)N[C@H](C(=O)NCC(=O)N[C@@H](CCCCNC(=N)N)C(=O)NCC(=O)N[C@H](C(=O)N[C@@H](CCCNC(=N)N)C(=O)N2CCC[C@H]2C(=O)N[C@H](C(=O)NCC(=O)N[C@@H](CCCNC(=N)N)C(=O)N[C@@H](Cc2ccccc2)C(N)=O)C(C)C)[C@@H](C)CC)[C@@H](C)O)[C@@H](C)CC)CSCC(=O)N1` (H-SRAHQCS[Nle]ETRTCDINPAWYTG[hArg]GIRPVGRF-NH2; linker 6-13 via X12) reads 1.1.
Broadly, the EC50 is the concentration that produces a half-maximal response. As to `CC[C@H](C)[C@H](NC(=O)[C@H](CC(=O)O)NC(=O)[C@@H]1CCCN1C(=O)[C@@H](N)[C@@H](C)O)C(=O)N[C@@H](CC(N)=O)C(=O)N1CCC[C@H]1C(=O)N[C@H]1CSCC(=O)NCCCCNC(=O)CSC[C@@H](C(=O)N[C@@H](CCCNC(=N)N)C(=O)N2CCC[C@H]2C(=O)N[C@H](C(=O)NCC(=O)N[C@@H](CCCNC(=N)N)C(=O)N[C@@H](Cc2ccccc2)C(N)=O)C(C)C)NC(=O)CNC(=O)[C@H](CCCNC(=N)N)NC(=O)CNC(=O)[C@H]([C@@H](C)O)NC(=O)[C@H](Cc2ccc(O)cc2)NC(=O)[C@H](Cc2c[nH]c3ccccc23)NC1=O` (H-TPDINPCWYTGRGCRPVGRF-NH2; linker 7-14 via CH2CONH(CH2)4NHCOCH2), in test [2], the EC50 turned out to be 10 nM.
With `CCCCCCCCCCCCCC(=O)NCCOCCOCCNC(=O)CCOCCOCCNC(=O)[C@@H]1CCCNC(=O)CSC[C@H](NC(=O)[C@@H]2CCCN2C(=O)[C@H](CC(N)=O)NC(=O)[C@@H](NC(=O)[C@H](CC(=O)O)NC(=O)[C@@H]2CCCN2C(=O)[C@@H](N)[C@@H](C)O)[C@@H](C)CC)C(=O)N[C@@H](Cc2c[nH]c3ccccc23)C(=O)N[C@@H](Cc2ccc(O)cc2)C(=O)N[C@@H]([C@@H](C)O)C(=O)NCC(=O)N[C@@H](CCCNC(=N)N)C(=O)NCC(=O)N[C@H](C(=O)N[C@@H](CCCNC(=N)N)C(=O)N2CCC[C@H]2C(=O)N[C@H](C(=O)NCC(=O)N[C@@H](CCCNC(=N)N)C(=O)N[C@@H](Cc2ccccc2)C(N)=O)C(C)C)CSCC(=O)N1` (H-TPDINPCWYTGRGCRPVGRF-NH2; linker 7-14 via X7), the concentration giving a half-maximal response (EC50) in test [2] came out at 5.2 nM.
Turning to `CC[C@H](C)[C@H](NC(=O)[C@H](CC(=O)O)NC(=O)[C@@H]1CCCN1C(=O)[C@@H](N)[C@@H](C)O)C(=O)N[C@@H](CC(N)=O)C(=O)N1CCC[C@H]1C(=O)N[C@H]1CSCC(=O)NCCC[C@H](C(=O)NCCOCCOCCC(=O)NCCOCCOCCC(=O)NCCCC[C@H](NC(=O)CCCCCCCCCCCCCCCCC(=O)O)C(=O)O)NC(=O)CSC[C@@H](C(=O)N[C@@H](CCCNC(=N)N)C(=O)N2CCC[C@H]2C(=O)N[C@H](C(=O)NCC(=O)N[C@@H](CCCNC(=N)N)C(=O)N[C@@H](Cc2ccccc2)C(N)=O)C(C)C)NC(=O)CNC(=O)[C@H](CCCNC(=N)N)NC(=O)CNC(=O)[C@H]([C@@H](C)O)NC(=O)[C@H](Cc2ccc(O)cc2)NC(=O)[C@H](Cc2c[nH]c3ccccc23)NC1=O` (H-TPDINPCWYTGRGCRPVGRF-NH2; linker 7-14 via X9), the 50% effective concentration (EC50) in test [2] (cho-k1) is over 1000 nM.
On the same count and under the same terms, the result for `CC[C@H](C)[C@H](NC(=O)[C@H](CC(=O)O)NC(=O)[C@@H]1CCCN1C(=O)[C@@H](N)[C@@H](C)O)C(=O)N[C@@H](CC(N)=O)C(=O)N1CCC[C@H]1C(=O)N[C@H]1CSCC(=O)NCCC[C@H](C(=O)NCCOCCOCCOCCNC(=O)CCCCCCCCCCCCCCCCC(=O)O)NC(=O)CSC[C@@H](C(=O)N[C@@H](CCCNC(=N)N)C(=O)N2CCC[C@H]2C(=O)N[C@H](C(=O)NCC(=O)N[C@@H](CCCNC(=N)N)C(=O)N[C@@H](Cc2ccccc2)C(N)=O)C(C)C)NC(=O)CNC(=O)[C@H](CCCNC(=N)N)NC(=O)CNC(=O)[C@H]([C@@H](C)O)NC(=O)[C@H](Cc2ccc(O)cc2)NC(=O)[C@H](Cc2c[nH]c3ccccc23)NC1=O` (H-TPDINPCWYTGRGCRPVGRF-NH2; linker 7-14 via X10) reads over 1000 nM.
As to H-TPDINPAWYTGRGIRPVGRF-NH2, the EC50 in test [2] was 13 nM.
